Measurements from article PMC7893792 (ACS Omega, 2021).
Blank lines part the entries; values can stand above or below the molecule they belong to.

How the values were obtained:
hOAT3 [1] = target: T1, hOAT3 (Homo sapiens, UniProt Q8TCC7); assay: 6-CF uptake by hOAT3-expressing HEK293 cells; assay type: cell-based; details: for inhibition at 100 µM: HEK293, pH 7.4, read-out: Inhibition of hOAT3-mediated 6-CF uptake
T1 sequence (Q8TCC7 1-542): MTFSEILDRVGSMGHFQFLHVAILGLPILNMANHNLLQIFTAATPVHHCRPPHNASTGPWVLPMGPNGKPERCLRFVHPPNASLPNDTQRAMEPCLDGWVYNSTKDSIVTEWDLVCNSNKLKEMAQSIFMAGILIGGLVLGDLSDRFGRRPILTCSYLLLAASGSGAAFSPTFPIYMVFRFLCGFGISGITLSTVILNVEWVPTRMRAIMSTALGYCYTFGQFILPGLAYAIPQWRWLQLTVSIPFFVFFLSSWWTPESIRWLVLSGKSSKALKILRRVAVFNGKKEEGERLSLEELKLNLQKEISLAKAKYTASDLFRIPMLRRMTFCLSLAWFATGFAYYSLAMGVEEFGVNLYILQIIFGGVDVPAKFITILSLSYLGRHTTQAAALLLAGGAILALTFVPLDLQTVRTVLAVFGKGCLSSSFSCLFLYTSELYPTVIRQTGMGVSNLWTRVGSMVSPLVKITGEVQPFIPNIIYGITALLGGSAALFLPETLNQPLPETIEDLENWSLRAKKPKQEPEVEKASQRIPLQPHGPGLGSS
Method in brief: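 After 10 min preincubation at 37 °C in Waymouth buffer pH 7.4, cells took up 1 μM 6-CF with test compound for 2 min, then ice-cold PBS wash, 1% SDS lysis, fluorescence. Vector uptake subtracted. Inhibition type: 6-CF 1–100 μM ± 0.1 mM test compound, Eadie–Hofstee plot; mean ± SE, n = 3–4.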

rOat3 = target: T2, rOat3 (Rattus norvegicus, UniProt Q9R1U7); assay: 6-CF uptake by rOat3-expressing HEK293 cells; assay type: cell-based; details: for inhibition at 100 µM: HEK293, pH 7.4, read-out: Inhibition of rOat3-mediated 6-CF uptake
T2 sequence (Q9R1U7 1-536): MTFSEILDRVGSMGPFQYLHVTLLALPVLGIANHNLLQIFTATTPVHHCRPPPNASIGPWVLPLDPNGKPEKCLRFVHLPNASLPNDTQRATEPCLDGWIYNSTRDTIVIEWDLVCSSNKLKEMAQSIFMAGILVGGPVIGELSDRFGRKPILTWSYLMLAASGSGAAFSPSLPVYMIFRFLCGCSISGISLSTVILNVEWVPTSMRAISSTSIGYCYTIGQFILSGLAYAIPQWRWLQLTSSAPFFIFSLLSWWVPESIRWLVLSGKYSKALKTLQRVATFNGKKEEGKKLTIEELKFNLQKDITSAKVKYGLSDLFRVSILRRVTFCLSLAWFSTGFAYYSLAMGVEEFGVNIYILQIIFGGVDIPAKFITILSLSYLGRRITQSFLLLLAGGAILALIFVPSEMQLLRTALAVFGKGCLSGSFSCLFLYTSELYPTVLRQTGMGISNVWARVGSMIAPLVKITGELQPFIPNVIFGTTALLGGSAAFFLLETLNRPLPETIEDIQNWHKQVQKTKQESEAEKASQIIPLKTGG

hOAT1 [2] = target: T3, hOAT1 (Homo sapiens, UniProt Q4U2R8); assay: 6-CF uptake by hOAT1-expressing HEK293 cells; assay type: cell-based
T3 sequence (Q4U2R8 1-563): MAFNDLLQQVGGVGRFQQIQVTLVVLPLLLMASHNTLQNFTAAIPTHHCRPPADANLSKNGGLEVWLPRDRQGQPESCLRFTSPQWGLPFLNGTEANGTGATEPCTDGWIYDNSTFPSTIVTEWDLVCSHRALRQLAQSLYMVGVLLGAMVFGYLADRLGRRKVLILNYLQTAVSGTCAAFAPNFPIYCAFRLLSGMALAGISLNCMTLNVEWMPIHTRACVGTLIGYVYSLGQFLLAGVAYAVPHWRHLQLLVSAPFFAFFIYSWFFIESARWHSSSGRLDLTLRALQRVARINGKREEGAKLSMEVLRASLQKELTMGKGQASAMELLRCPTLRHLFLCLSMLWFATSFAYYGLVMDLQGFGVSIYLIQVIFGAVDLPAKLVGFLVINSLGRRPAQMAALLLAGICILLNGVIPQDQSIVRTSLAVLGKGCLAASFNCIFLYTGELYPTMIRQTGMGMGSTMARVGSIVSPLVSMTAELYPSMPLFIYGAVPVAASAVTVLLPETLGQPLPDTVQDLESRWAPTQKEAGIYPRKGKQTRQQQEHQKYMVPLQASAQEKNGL

rOat1 = target: T4, rOat1 (Rattus norvegicus, UniProt O35956); assay: 6-CF uptake by rOat1-expressing HEK293 cells; assay type: cell-based
T4 sequence (O35956 1-551): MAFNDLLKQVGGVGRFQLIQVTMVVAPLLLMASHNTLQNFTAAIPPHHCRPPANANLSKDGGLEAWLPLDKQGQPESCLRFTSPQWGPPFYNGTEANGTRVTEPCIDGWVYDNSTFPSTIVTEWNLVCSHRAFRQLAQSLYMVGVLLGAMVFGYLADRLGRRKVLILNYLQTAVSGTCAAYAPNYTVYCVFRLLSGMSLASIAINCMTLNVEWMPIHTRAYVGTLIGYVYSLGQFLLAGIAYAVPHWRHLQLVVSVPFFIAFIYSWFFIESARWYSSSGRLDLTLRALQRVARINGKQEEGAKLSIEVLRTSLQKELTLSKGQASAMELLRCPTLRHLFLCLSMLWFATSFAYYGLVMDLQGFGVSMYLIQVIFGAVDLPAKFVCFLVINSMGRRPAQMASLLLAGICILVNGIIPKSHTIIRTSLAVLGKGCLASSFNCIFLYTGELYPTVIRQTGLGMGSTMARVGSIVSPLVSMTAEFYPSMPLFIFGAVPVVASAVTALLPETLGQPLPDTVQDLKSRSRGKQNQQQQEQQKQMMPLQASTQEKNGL

hOAT1 [3] = target: T3, hOAT1; details: cited from earlier work
mouse Oat3 = details: cited from earlier work
renal Oats = assay: Plasma concentration and urinary excretion of 6-CF in rats; assay type: in vivo; details: rat; for Decrease of the renal clearance (CLr) of 6-CF: vs control, probenecid 100 mg/kg, EGCG 60 mg/kg, 2% D-malate
Method in brief: (§1)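 Male Wistar/ST rats (7 weeks) were anesthetized with ethyl carbamate/α-chloralose, with femoral artery, vein and bladder catheters. 5% mannitol iv bolus 2.5 mL/kg, then 0.03 mL/min infusion. After 20 min, 6-CF 1 mg/kg iv bolus ± test compound 60 mg/kg, saline vehicle. Plasma sampled 1–60 min, urine 0–60 min; fluorescence read-out. AUC0–60 by trapezoidal rule; CLr = 60-min urinary amount/AUC0–60; mean ± SD, 6–8 rats.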

Renal parameters = assay type: in vivo; details: rat; for BUN / Ccr: iv probenecid 100 mg/kg, EGCG 60 mg/kg or 2% D-malate; for Change in blood urea nitrogen (BUN) / Change in creatinine clearance (Ccr): vs control, Dunnett's test
Method in brief: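 Anesthetized, catheterized male Wistar/ST rats on iv 5% mannitol (2.5 mL/kg bolus, 0.03 mL/min infusion; ± 2% D-malate) received 6-CF 1 mg/kg iv alone or with reference inhibitor 100 mg/kg or test compound 60 mg/kg. BUN measured with a colorimetric urea kit; plasma and urine creatinine by kit. Ccr = urinary creatinine excretion rate ÷ plasma creatinine. One-way ANOVA, Dunnett's test vs control.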

hOAT3 [4] = target: T1, hOAT3; details: cited from earlier work
[5] = Plasma concentration and urinary excretion of 6-CF in rats; assay type: in vivo; details: male, Wistar/ST, rat, iv, 1 mg/kg
Method in brief: as §1

hOAT1 [6] = target: T3, hOAT1; details: cited from earlier work; remark: listed apart in the source
[7] = substrate: O=C(O)c1ccc(C(=O)O)c(-c2c3ccc(=O)cc-3oc3cc(O)ccc23)c1; assay: 6-CF uptake by rOat1-expressing HEK293 cells; assay type: cell-based, rat; details: other: HEK293-rOat1, 2 min, 37 °C, pH 7.4, 1-100 μM 6-CF
[8] = EGCG 60 mg/kg iv with 6-CF 1 mg/kg
[9] = compound 100 μM, 6-CF 1 μM, 2 min, 37 °C, pH 7.4

inhibition at 100 µM (hOAT3 [1]): > 80%
inhibition at 100 µM (rOat3): > 80%
Molecule: CCCCC[C@H](O)/C=C/[C@H]1[C@H](O)CC(=O)[C@@H]1C/C=C\CCCC(=O)O [prostaglandin E2]

Inhibitory effect, OAT1 compared with OAT3 (human) (hOAT1 [2]; 100 μM, hOAT1 vs hOAT3 plot): higher for OAT1 than those for OAT3
Inhibitory effect, OAT1 compared with OAT3 (rat) (rOat1; 100 μM, rOat1 vs rOat3 plot): higher for OAT1 than those for OAT3
Molecule: Nc1ncnc2c1ncn2CCOCP(=O)(O)O [adefovir]

inhibition at 100 µM (hOAT3 [1]): > 80%
inhibition at 100 µM (rOat3): > 80%
BUN (Renal parameters): 12.6 ± 0.7 mg/dL
Ccr (Renal parameters): 2.51 ± 0.78 mL/min/kg
Change in blood urea nitrogen (BUN) (Renal parameters): no significant change
Change in creatinine clearance (Ccr) (Renal parameters): no significant change
Molecule: CCCN(CCC)S(=O)(=O)c1ccc(C(=O)O)cc1 [probenecid]
Decrease of the renal clearance (CLr) of 6-CF (renal Oats): ~6 fold

CL renal ([5]; plasma and urine): 18.3 ± 6.8 mL/min/kg
AUC(0-t) ([5]; plasma): 573 ng·h/mL
Vmax of 6-CF uptake (rOat1; HEK293-rOat1, 2 min, 37 °C, pH 7.4): 131 ± 3 pmol/mg/2 min
Vmax of 6-CF uptake (rOat3; HEK293-rOat3, 2 min, 37 °C, pH 7.4): 35.3 ± 1.3 pmol/mg/2 min
Molecule: O=C(O)c1ccc(C(=O)O)c(-c2c3ccc(=O)cc-3oc3cc(O)ccc23)c1 [6-CF, 6-carboxyfluorescein]
Vmax of 6-CF transport (hOAT3 [4]): 70.0 ± 3.2 pmol/mg/2 min
Km (hOAT3 [4]; read-out: Km of 6-CF transport): 38.4 ± 4.2 µM
Vmax of 6-CF transport (hOAT1 [6]): 125.1 ± 1.6 pmol/mg/2 min
Km (hOAT1 [6]; read-out: Km of 6-CF transport): 6.94 ± 0.33 µM

Inhibition of hOAT3-mediated 6-CF uptake (hOAT3 [1]; [9]): no effects
Inhibition of hOAT1-mediated 6-CF uptake (hOAT1 [2]; [9]): no effects
Inhibition of rOat1-mediated 6-CF uptake (rOat1; [9]): no effects
Inhibition of rOat3-mediated 6-CF uptake (rOat3; [9]): no effects
Molecule: CC[N+](CC)(CC)CC [TEA, tetraethylammonium]

Further lines, the molecule ahead of its results:

Molecule: Oc1cc(O)c2c(c1)O[C@H](c1ccc(O)c(O)c1)[C@H](O)C2 [epicatechin]
Interaction with hOAT1 (hOAT1 [3]): did not interact
Inhibition of mouse Oat3 (mouse Oat3): inhibit

Molecule: O=C(O)C[C@@H](O)C(=O)O [D-malate]
Decrease of the renal clearance (CLr) of 6-CF (renal Oats): ~4 fold
BUN (Renal parameters): 11.4 ± 1.1 mg/dL
Ccr (Renal parameters): 2.92 ± 0.66 mL/min/kg
Change in blood urea nitrogen (BUN) (Renal parameters): no significant change
Change in creatinine clearance (Ccr) (Renal parameters): no significant change

Molecule: O=C(O[C@@H]1Cc2c(O)cc(O)cc2O[C@@H]1c1cc(O)c(O)c(O)c1)c1cc(O)c(O)c(O)c1 [EGCG, (−)-epigallocatechin-3-gallate]
Type of inhibition (hOAT3 [1]; hOAT3, Eadie-Hofstee plot): competitive inhibition
Type of inhibition (hOAT1 [2]; hOAT1, Eadie-Hofstee plot): mixed-type inhibition
Increase of 6-CF AUC0–60 (renal Oats; [8]): ~2.2 fold
Increase of the plasma concentration of 6-CF at 60 min (renal Oats; [8]): ~8 fold
Decrease of the renal clearance (CLr) of 6-CF (renal Oats): ~2.6 fold
Type of inhibition (rOat1; rOat1, Eadie-Hofstee plot): competitive inhibition
Type of inhibition (rOat3; rOat3, Eadie-Hofstee plot): competitive inhibition
BUN (Renal parameters): 11.9 ± 1.3 mg/dL
Ccr (Renal parameters): 2.58 ± 0.82 mL/min/kg
Change in blood urea nitrogen (BUN) (Renal parameters): no significant change
Change in creatinine clearance (Ccr) (Renal parameters): no significant change

Molecule: O.Oc1cc(O)c2c(c1)O[C@H](c1ccc(O)c(O)c1)[C@@H](O)C2 [catechin]
Interaction with hOAT1 (hOAT1 [3]): did not interact

Molecule: O=C(O[C@@H]1Cc2c(O)cc(O)cc2O[C@@H]1c1ccc(O)c(O)c1)c1cc(O)c(O)c(O)c1 [epicatechin gallate]
Inhibition of mouse Oat3 (mouse Oat3): inhibit

B1: rOat1 (Rattus norvegicus) (protein)
chain: MAFNDLLKQVGGVGRFQLIQVTMVVAPLLLMASHNTLQNFTAAIPPHHCRPPANANLSKDGGLEAWLPLDKQGQPESCLRFTSPQWGPPFYNGTEANGTRVTEPCIDGWVYDNSTFPSTIVTEWNLVCSHRAFRQLAQSLYMVGVLLGAMVFGYLADRLGRRKVLILNYLQTAVSGTCAAYAPNYTVYCVFRLLSGMSLASIAINCMTLNVEWMPIHTRAYVGTLIGYVYSLGQFLLAGIAYAVPHWRHLQLVVSVPFFIAFIYSWFFIESARWYSSSGRLDLTLRALQRVARINGKQEEGAKLSIEVLRTSLQKELTLSKGQASAMELLRCPTLRHLFLCLSMLWFATSFAYYGLVMDLQGFGVSMYLIQVIFGAVDLPAKFVCFLVINSMGRRPAQMASLLLAGICILVNGIIPKSHTIIRTSLAVLGKGCLASSFNCIFLYTGELYPTVIRQTGLGMGSTMARVGSIVSPLVSMTAEFYPSMPLFIFGAVPVVASAVTALLPETLGQPLPDTVQDLKSRSRGKQNQQQQEQQKQMMPLQASTQEKNGL
Km [7]: 6.68 ± 0.62 µM
